Measurements as given in ChEMBL document CHEMBL3352463, “Brain-penetrant, orally bioavailable microtubule-stabilizing small molecules are potential candidate therapeutics for Alzheimer's disease and related tauopathies” (J Med Chem, 2014).
Activity calls are given as the source filed them. The calls are words filed in the database; no cut-off is given here.

Legend:
QBI293 [1] = test: Induction of microtubule stabilization in human QBI293 cells assessed as increase in acetylated alpha-tubulin at 1 uM after 4 hrs by ELISA relative to 0.1 uM treated triazolopyrimidines cevipabulin; type: cell-based
Method in brief: (§1)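 QBI293 cells exposed to compound at 1 μM. Acetylated α-tubulin expressed as fold-change over vehicle-treated cells and over cells given 0.1 μM cevipabulin as positive control. Significance by two-tailed t-test.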

QBI293 [2] = test: Induction of microtubule stabilization in human QBI293 cells assessed as increase in acetylated alpha-tubulin at 1 uM after 4 hrs by ELISA relative to vehicle treated control; type: cell-based; method in brief: as §1
[3] = molecular target: ATP-dependent translocase ABCB1 (Homo sapiens, UniProt P08183); test: Inhibition of human P-glycoprotein expressed in NCI/ADR-RES cells assessed as reduction of calcein-AM transport after 20 mins by fluorescence assay; type: cell-based
Sequence of ATP-dependent translocase ABCB1 (P08183 whole entry): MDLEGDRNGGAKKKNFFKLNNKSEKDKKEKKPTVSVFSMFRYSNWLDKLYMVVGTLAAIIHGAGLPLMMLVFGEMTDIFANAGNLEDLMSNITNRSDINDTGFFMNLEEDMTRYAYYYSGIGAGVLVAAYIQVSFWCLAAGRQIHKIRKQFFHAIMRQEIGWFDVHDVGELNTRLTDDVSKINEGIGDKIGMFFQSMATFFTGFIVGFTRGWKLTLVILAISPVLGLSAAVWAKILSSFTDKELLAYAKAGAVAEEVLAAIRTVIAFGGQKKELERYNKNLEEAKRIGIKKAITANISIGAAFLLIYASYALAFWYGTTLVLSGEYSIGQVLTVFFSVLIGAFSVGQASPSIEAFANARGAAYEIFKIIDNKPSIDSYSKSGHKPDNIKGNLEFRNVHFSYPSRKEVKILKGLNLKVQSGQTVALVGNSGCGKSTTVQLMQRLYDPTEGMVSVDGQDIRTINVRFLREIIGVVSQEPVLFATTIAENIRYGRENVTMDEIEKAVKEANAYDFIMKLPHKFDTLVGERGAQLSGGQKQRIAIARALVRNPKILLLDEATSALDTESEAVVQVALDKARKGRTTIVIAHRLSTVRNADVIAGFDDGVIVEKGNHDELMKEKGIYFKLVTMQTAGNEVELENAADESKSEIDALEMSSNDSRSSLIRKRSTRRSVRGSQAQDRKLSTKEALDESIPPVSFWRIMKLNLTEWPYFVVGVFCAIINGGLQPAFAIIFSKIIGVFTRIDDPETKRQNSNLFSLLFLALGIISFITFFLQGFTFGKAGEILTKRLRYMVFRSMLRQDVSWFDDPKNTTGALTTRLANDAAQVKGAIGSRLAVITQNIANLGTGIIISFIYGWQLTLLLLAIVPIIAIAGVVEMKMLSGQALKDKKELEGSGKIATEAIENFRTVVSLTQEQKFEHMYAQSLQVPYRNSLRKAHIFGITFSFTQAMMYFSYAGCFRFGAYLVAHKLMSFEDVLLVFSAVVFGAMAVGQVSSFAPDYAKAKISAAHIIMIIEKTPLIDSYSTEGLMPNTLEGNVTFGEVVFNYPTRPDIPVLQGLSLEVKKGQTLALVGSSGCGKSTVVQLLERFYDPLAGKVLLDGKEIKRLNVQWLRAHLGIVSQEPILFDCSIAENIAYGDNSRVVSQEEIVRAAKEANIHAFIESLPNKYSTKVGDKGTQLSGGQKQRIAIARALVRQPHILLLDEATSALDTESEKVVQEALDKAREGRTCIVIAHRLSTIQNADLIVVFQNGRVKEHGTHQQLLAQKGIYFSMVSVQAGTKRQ

QBI293 [4] = test: Induction of microtubule stabilization in human QBI293 cells assessed as increase in acetylated alpha-tubulin at 100 nM after 4 hrs by immunofluorescence assay relative to control; type: cell-based
Method in brief: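 QBI293 cells incubated 4 h with test compound (100 nM), colchicine (1 μM) or no compound; acetylated α-tubulin visualized by immunofluorescence to assess microtubule number/organization.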

[5] = Drug level in CD1 mouse brain at 5 mg/kg, ip after 1 hr by LC-MS/MS system; type: ADME, organism-based; design: dose 5 mg/kg, route intraperitoneal; conditions: read-out: Drug uptake
Method in brief: (§2)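 2-month-old CD1 mice (about 20 g) given 5 mg/kg ip; brain and plasma sampled at 1 h. Hemispheres sonicated in 10 mM ammonium acetate pH 5.7 (1:2 w/v); plasma from EDTA blood spun 4500g, 10 min, 4 °C. Acetonitrile extraction, then UPLC-MS/MS in positive ESI MRM mode. Quantified against spiked standard curves at 0.005–5 μM in matching matrix.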

[6] = Drug level in CD1 mouse plasma at 5 mg/kg, ip after 1 hr by LC-MS/MS system; type: ADME, organism-based; design: dose 5 mg/kg, route intraperitoneal; method in brief: as §2
[7] = Ratio of drug level in brain to plasma in CD1 mouse at 5 mg/kg, ip after 1 hr by LC-MS/MS system
[8] = Ratio of AUC for free drug level in brain to plasma in CD1 mouse at 5 mg/kg, ip after 1 hr by LC-MS/MS system; type: ADME, organism-based; design: dose 5 mg/kg, route intraperitoneal; conditions: brain and plasma
Mus musculus = test: Induction of microtubule stabilization in wild type mouse assessed as increase in acetylated alpha-tubulin level in brain at 1 mg/kg, ip after 4 to 6 days; type: functional, organism-based; design: dose 1 mg/kg
Method in brief: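 Wild-type mice (n = 3 per group) dosed 1 mg/kg ip once daily for 4 or 6 days; acetylated α-tubulin measured in brain homogenates, expressed relative to controls; significance by ANOVA with Dunnett's multiple comparison test.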

[9] = Elimination half life in CD1 mouse plasma at 5 mg/kg, ip after 1 hr by LC-MS/MS system; type: ADME, organism-based; design: dose 5 mg/kg, route intraperitoneal; conditions: read-out: beta t1/2 (converted)
Method in brief: (§3)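 Female? no—2-month-old CD1 mice (20 g average) given 5 mg/kg ip; plasma (EDTA blood, centrifuged 4500g, 10 min, 4 °C) and brain hemispheres (homogenized in 10 mM ammonium acetate pH 5.7) sampled over 16 h. Acetonitrile extraction, LC-MS/MS by MRM against spiked standard curves (0.005–5 μM). Half-life from elimination rate constant, slope of ln concentration vs time at 4, 8 and 16 h.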

[10] = Elimination half life in CD1 mouse brain at 5 mg/kg, ip after 1 hr by LC-MS/MS system; type: ADME, organism-based; design: dose 5 mg/kg, route intraperitoneal; conditions: read-out: beta t1/2 (converted); method in brief: as §3
[11] = Ratio of AUC for drug level in brain to plasma in CD1 mouse at 5 mg/kg, ip after 1 hr by LC-MS/MS system; type: ADME, organism-based; design: dose 5 mg/kg, route intraperitoneal; conditions: brain and plasma, read-out: Ratio AUC
Method in brief: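 2-month-old CD1 mice given 5 mg/kg ip; brain hemispheres (homogenized 1:2 w/v in 10 mM ammonium acetate pH 5.7) and EDTA plasma collected over a 16 h time course. Acetonitrile-precipitated supernatants quantified by LC-MS/MS (MRM, positive ESI) with spiked standard curves 0.005–5 μM.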

| Compound | fold change (FC) (QBI293 [2]) | concentration at 1 h [5] [nM] | concentration at 1 h [6] [nM] | BPR [7] | further results |
| --- | --- | --- | --- | --- | --- |
| CC(=O)NCCCOc1cc(F)c(-c2c(Cl)nc3ncnn3c2N[C@@H](C)C(F)(F)F)c(F)c1 | 4.5 | – | – | – | fold change (FC) (QBI293 [1]): 1.5 |
| C/C1=C/C[C@@H](/C(C)=C/c2csc(C)n2)OC(=O)C[C@H](O)C(C)(C)C(=O)[C@H](C)[C@@H](O)[C@@H](C)CCC1 [EPOTHILONE D] | – | – | – | – | inhibition (INH) [3]: Active; Activity (QBI293 [4]): Active |
| Fc1cc(F)c(-c2c(Cl)nc(-c3ccccn3)nc2NCC(F)(F)F)c(F)c1 | 1.6 | – | – | – | – |
| CC(C)Nc1nc2nccnc2c(Cl)c1-c1c(F)cc(F)cc1F | 1 | – | – | – | – |
| C[C@H](Nc1c(-c2c(F)cc(OCCCCl)cc2F)c(Cl)nc2ncnn12)C(F)(F)F | 1.2 | 160 | 178 | 0.88 | – |
| NS(=O)(=O)c1ccc(NC(NC(=O)c2ccc(Br)cc2)C(Cl)(Cl)Cl)cc1 (stereo not drawn) | 1 | – | – | – | – |
| C[C@H](Nc1nc(-c2cnccn2)nc(Cl)c1-c1c(F)cc(OCCCN(C)C)cc1F)C(F)(F)F | 4.1 | 860 | 2500 | 0.35 | fold change (FC) (QBI293 [1]): 0.5 |
| CC(C)c1cccc(C(C)C)c1N1C(=O)c2ccc(O)cc2C1=O | 1 | – | – | – | – |
| COc1ccc(CCN(C)CCCC(C#N)(c2ccc(OC)c(OC)c2)C(C)C)cc1OC (stereo not drawn) | – | – | – | – | inhibition (INH) [3]: Active |
| C[C@H](Nc1nc(-c2cnccn2)nc(Cl)c1-c1c(F)cc(F)cc1F)C(F)(F)F | 2.7 | 2900 | 5000 | – | inhibition (INH) [3]: Not Active; Kp uu at 1 h [8]: 1.7; Activity (Mus musculus): Active; half-life [9]: 15 h; half-life [10]: 15 h; fold change (FC) (QBI293 [1]): 0.9; Kp at 1 h [11]: 0.72 |
| C[C@H](Nc1c(-c2c(F)cc(OCCCNc3ccccc3)cc2F)c(Cl)nc2ncnn12)C(F)(F)F | 1 | 120 | 75 | 1.6 | – |
| Fc1cc(F)c(-c2c(Cl)nc(-c3cnccn3)nc2NCC(F)(F)F)c(F)c1 | 1.5 | – | – | – | – |
| C[C@H](Nc1c(-c2c(F)cc(OCCCO)cc2F)c(Cl)nc2ncnn12)C(F)(F)F | 10.1 | 78 | 29 | 2.8 | fold change (FC) (QBI293 [1]): 1.2 |
| CNCCCOc1cc(F)c(-c2c(Cl)nc3ncnn3c2N[C@@H](C)C(F)(F)F)c(F)c1 [CEVIPABULIN] | – | 92 | 2500 | 0.037 | inhibition (INH) [3]: Not Active; Activity (QBI293 [4]): Active |
